Here are results for 6 compounds from ChEMBL document CHEMBL2331368, “Inhibitors of HIV-1 attachment. Part 9: an assessment of oral prodrug approaches to improve the plasma exposure of a tetrazole-containing derivative” (Bioorg Med Chem Lett, 2013).

pEC50: −log10 of the molar value.

The nature of data set [1]: Plasma concentration in rat at 5 mg/kg, po at 120 mins. Format: ADME, organism-based. Set-up: dose 5 mg/kg, route oral. The gist of the method: (§1)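 Rats received 5 mg/kg orally in 90% PEG 400/10% EtOH. The parent tetrazole concentration in plasma was measured at 30 and 120 min after dosing. Each value is the average of two rats.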
The nature of data set [2]: Plasma concentration in rat at 5 mg/kg, po at 30 mins. Set-up: dose 5 mg/kg, route oral. Format: ADME, organism-based. The method in brief:
as §1

Data set [3] concerns Human immunodeficiency virus 1. Description: Antiviral activity against HIV1 JRFL pseudotyped virions infected in HeLa CD4 CCR5 cells after 48 hrs by luciferase assay. The following applies: Human immunodeficiency virus 1, JRFL, HeLa-CD4/CCR5, 48 h. Format: functional, organism-based. The method in brief: (§2)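 EC50s came from a single-cycle infectivity assay with HIV JRFL pseudotyped virus. CC50s were determined by the method described in an earlier report. Values are means of two or more experiments.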

Data set [4] can be described thus: Oral bioavailability in rat at 5 mg/kg. Format: ADME, organism-based. The following applies: in vivo. The method in brief: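 Rat pharmacokinetics used 90% PEG 400/10% EtOH as vehicle. The IV dose was 1 mg/kg and the oral dose 5 mg/kg.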
The nature of data set [5]: Half life in human liver microsomes assessed in presence of NADPH. Format: ADME, Microsome. In general terms: Liver microsomes are vesicles of endoplasmic reticulum, rich in cytochrome P450 enzymes.
Data set [6] in a line: Cytotoxicity against human HeLa cells by XTT assay. Format: cell-based. The gist of the method: as §2
(In general: Tetrazolium assays rely on reduction of a dye to a coloured formazan, in cell work by metabolically active cells.)

The subject of a further data set is Caco-2. Description: Permeability across human Caco2 cells at pH 6.5. Format: ADME, cell-based. Conditions: caco-2, pH 6.5. (In general: Caco-2 cells form a polarised layer with tight junctions and transporters.)
Another data set relates to Liver microsomes. Description: Prodrug conversion in human liver microsomes assessed as formation of 1-(4-benzoylpiperazin-1-yl)-2-(4-fluoro-7-(2H-tetrazol-5-yl)-1H-indol-3-yl)ethane-1,2-dione in absence of NADPH after 5 mins. Format: ADME, Microsome.
Data set [7] is described as follows: Permeability across human Caco2 cells assessed as drug recovery at pH 6.5. Format: ADME, cell-based. Conditions: caco-2, pH 6.5, read-out: Drug recovery.

The pEC50 is the EC50 on a negative log10 scale, so that one unit is a factor of ten. Low readings indicate a large EC50, high ones a small EC50. As to `O=C(C(=O)N1CCN(C(=O)c2ccccc2)CC1)c1c[nH]c2c(-c3nn[nH]n3)ccc(F)c12`, the concentration at 2 h in data set [1] was 25 ng/mL. Also, the concentration at 0.5 h in [2] came out at 19 ng/mL. This compound also had a negative-log EC50 (pEC50) in data set [3] of 7.47.

One may read the bioavailability as the share of a dose that reaches the circulation, judged against a reference dose that is usually intravenous. A high value points to good availability. `O=C(O)c1c(Cc2ccc(-c3ccccc3-c3nn[nH]n3)cc2)c(C2CC2)nc2ccccc12` came in with a bioavailability in data set [4] of 11%.

On to `CC(C)C(OC(=O)C(C)(C)C)n1nnc(-c2ccccc2-c2ccc(Cc3c(C4CC4)nc4ccccc4c3C(=O)O)cc2)n1` (configuration not stated), for which the bioavailability in data set [4] was 39%.

As usually defined, the half-life is the time needed for the level to fall by half in the phase considered. A word on the CC50: it is the concentration that lowers cell viability or growth by half. On to `Cn1nnc(-c2ccc(F)c3c(C(=O)C(=O)N4CCN(C(=O)c5ccccc5)CC4)c[nH]c23)n1`, for which, in data set [5], the half-life turned out to be 12 min. In addition, the concentration at 2 h in [1] was 207 ng/mL. The compound further displayed a concentration at 0.5 h in data set [2] of 72 ng/mL. Further, in data set [3], the pEC50 was 7.70. This compound also gave a CC50 in data set [6] of over 300000 nM.

`CC(C)(C)C(=O)OCn1nnc(-c2ccc(F)c3c(C(=O)C(=O)N4CCN(C(=O)c5ccccc5)CC4)c[nH]c23)n1` came in with a concentration at 2 h in data set [1] of 13 ng/mL. For the same compound, in data set [2], the concentration at 0.5 h turned out to be 60 ng/mL. Besides, the pEC50 in data set [3] was 6.72. Moreover, in the data set on Caco-2, the permeability result was “ND(Insoluble)”. Further, in the data set on Liver microsomes, the Drug metabolism result is recorded as “Active”. In data set [6], this compound had a CC50 of 228000 nM.

Turning to `CC(=O)OCn1nnc(-c2ccc(F)c3c(C(=O)C(=O)N4CCN(C(=O)c5ccccc5)CC4)c[nH]c23)n1`, the concentration at 2 h in [1] is 378 ng/mL. For the same compound, the concentration at 0.5 h in data set [2] came to 261 ng/mL. Moreover, in data set [3], the pEC50 was 7.22. For the same compound, in data set [7], the recovery is under 70%. In addition, the Drug metabolism entry with Liver microsomes was “Active”. Half-maximal cytotoxicity in data set [6] (CC50) was put at 36000 nM.
